In ChEMBL document CHEMBL1133793, “Polyamines with N-(3-phenylpropyl) substituents are effective competitive inhibitors of trypanothione reductase and trypanocidal agents” (Bioorg Med Chem Lett, 2001):

Columns and labels:
Trypanosoma brucei [1] = test: Tested in vitro for trypanocidal activity against a drug sensitive strain of Trypanosoma brucei Lab 110 EATRO; assay type: functional, organism-based
Outline: (§1)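 Bloodstream-form trypanosomes were grown in vitro in culture medium containing fetal bovine serum, which the paper notes contains polyamine oxidase. IC50 values in µM.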

Trypanosoma brucei [2] = test: Tested in vitro for trypanocidal activity against KETRI 243 an uncloned clinical isolate of Trypanosoma brucei. rhodesiense; assay type: functional, organism-based; outline: as §1
Trypanosoma brucei [3] = test: Tested in vitro for trypanocidal activity against KETRI 243-As-10-3 a pentamidine and melarsoprol resistant clone of Trypanosoma brucei. rhodesiense KETRI 243; assay type: functional, organism-based; outline: as §1
Trypanosoma brucei [4] = test: Tested in vitro for trypanocidal activity against KETRI 269 an uncloned clinical isolate of Trypanosoma brucei. rhodesiense; assay type: functional, organism-based; outline: as §1
Trypanothione reductase = Trypanothione reductase (Trypanosoma cruzi, UniProt P28593); test: Tested for binding affinity against trypanothione reductase from Trypanosoma cruzi
Trypanothione reductase, sequence (P28593 whole entry): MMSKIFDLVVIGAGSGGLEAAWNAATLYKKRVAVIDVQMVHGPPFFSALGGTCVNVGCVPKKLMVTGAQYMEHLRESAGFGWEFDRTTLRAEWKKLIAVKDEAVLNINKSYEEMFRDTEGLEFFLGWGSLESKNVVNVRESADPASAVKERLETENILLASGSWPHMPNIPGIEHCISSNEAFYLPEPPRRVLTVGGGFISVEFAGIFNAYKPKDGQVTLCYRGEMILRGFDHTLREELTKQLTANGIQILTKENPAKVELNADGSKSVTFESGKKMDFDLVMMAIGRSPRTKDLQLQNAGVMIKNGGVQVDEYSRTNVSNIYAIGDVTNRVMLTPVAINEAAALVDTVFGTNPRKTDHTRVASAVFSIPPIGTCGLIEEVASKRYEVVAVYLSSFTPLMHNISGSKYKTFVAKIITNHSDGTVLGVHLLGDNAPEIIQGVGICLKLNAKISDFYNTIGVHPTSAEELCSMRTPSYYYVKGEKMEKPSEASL
Outline: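 Recombinant T. cruzi TR purified from glutathione reductase-deficient E. coli SG5 strain. Activity read as NADPH oxidation at 340 nm, 23 °C, in HEPES 100 mM pH 7.25 with EDTA 1 mM, NADPH 0.18 mM and TR 2.2 µg/mL. Velocities taken at five trypanothione levels (15-75 µM) and five inhibitor levels. Km(obs) fitted by Michaelis–Menten; Ki from weighted regression of Km(obs) against [I].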

Structure (SMILES)	IC50 (Trypanosoma brucei [1]) [nM]	IC50 (Trypanosoma brucei [2]) [nM]	IC50 (Trypanosoma brucei [3]) [nM]	IC50 (Trypanosoma brucei [4]) [nM]	Ki (Trypanothione reductase) [nM]
c1ccc(CCCNCCCN(CCCCN(CCCc2ccccc2)CCCN(CCCc2ccccc2)CCCc2ccccc2)CCCc2ccccc2)cc1	3050	3350	5500	2200	151
c1ccc(CCCNCCCNCCCCNCCCN(CCCc2ccccc2)CCCc2ccccc2)cc1	400	160	530	270	3620
NCCCN(CCCCN(CCCNCCCc1ccccc1)CCCc1ccccc1)CCCc1ccccc1	270	160	160	160	1380
c1ccc(CCCNCCCNCCCCNCCCNCCCc2ccccc2)cc1	810	1500	2200	1800	12300
NCCCN(CCCCN(CCCN)CCCc1ccccc1)CCCc1ccccc1	660	790	660	580	–
c1ccc(CCCN(CCCCN(CCCc2ccccc2)CCCN(CCCc2ccccc2)CCCc2ccccc2)CCCN(CCCc2ccccc2)CCCc2ccccc2)cc1	22000	35000	24000	30500	10300
NCCCNCCCCNCCCNCCCc1ccccc1	–	–	–	–	37600
NCCCCN(CCCNCCCc1ccccc1)CCCc1ccccc1.NCCCN(CCCCNCCCc1ccccc1)CCCc1ccccc1	310	530	570	380	4670
NCCCCN(CCCN)CCCc1ccccc1	–	–	–	–	14100
c1ccc(CCCNCCCN(CCCCN(CCCNCCCc2ccccc2)CCCc2ccccc2)CCCc2ccccc2)cc1	120	140	150	160	614
c1ccc(CCCNCCCCN(CCCNCCCc2ccccc2)CCCc2ccccc2)cc1	220	360	460	540	3500
